The text below walks through data of ChEMBL document CHEMBL1141748, “Nocardimicins A, B, C, D, E, and F, siderophores with muscarinic M3 receptor inhibiting activity from Nocardia sp. TP-A0674” (J Nat Prod, 2005).

The IC50 is the point on the concentration scale where inhibition reaches its midpoint. In general, Ki refers to the equilibrium dissociation constant of an inhibitor or competing ligand from its target.

The target in test [1] is Muscarinic acetylcholine receptor M3 (Homo sapiens, UniProt P20309). The test can be described thus: Displacement of [3H]NMS from human muscarinic M3 receptor expressed in insect Sf9 cells. Summed up: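 Competition binding used Sf9 membranes stably expressing human M3, incubated with 0.29 nM [3H]-NMS (assay Kd 0.078 nM, Bmax 3.2 pmol/mg protein) in 50 mM Tris-HCl, 10 mM MgCl2, 1 mM EDTA, pH 7.4, 25 °C, 1 h. Nonspecific binding was set with 1 µM atropine. IC50 was taken from competition curves and converted to apparent Ki by Cheng-Prusoff.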
Muscarinic acetylcholine receptor M3, sequence (P20309 whole entry): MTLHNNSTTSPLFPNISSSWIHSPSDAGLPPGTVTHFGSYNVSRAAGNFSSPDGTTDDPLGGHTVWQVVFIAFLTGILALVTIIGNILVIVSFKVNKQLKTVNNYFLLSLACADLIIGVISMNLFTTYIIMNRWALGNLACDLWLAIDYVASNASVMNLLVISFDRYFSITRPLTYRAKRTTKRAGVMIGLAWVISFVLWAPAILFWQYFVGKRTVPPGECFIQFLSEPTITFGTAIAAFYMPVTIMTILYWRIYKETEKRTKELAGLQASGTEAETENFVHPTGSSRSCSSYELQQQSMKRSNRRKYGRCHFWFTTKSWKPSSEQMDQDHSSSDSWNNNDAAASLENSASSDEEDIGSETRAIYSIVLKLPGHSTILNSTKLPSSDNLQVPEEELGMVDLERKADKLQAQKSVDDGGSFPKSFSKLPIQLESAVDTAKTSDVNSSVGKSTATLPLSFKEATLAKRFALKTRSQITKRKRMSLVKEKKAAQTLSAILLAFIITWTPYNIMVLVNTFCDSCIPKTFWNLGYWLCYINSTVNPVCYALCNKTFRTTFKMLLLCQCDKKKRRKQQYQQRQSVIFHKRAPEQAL

The target in test [2] is T1, Muscarinic acetylcholine receptor M1 (Homo sapiens, UniProt P11229).
T1 sequence (P11229 whole entry): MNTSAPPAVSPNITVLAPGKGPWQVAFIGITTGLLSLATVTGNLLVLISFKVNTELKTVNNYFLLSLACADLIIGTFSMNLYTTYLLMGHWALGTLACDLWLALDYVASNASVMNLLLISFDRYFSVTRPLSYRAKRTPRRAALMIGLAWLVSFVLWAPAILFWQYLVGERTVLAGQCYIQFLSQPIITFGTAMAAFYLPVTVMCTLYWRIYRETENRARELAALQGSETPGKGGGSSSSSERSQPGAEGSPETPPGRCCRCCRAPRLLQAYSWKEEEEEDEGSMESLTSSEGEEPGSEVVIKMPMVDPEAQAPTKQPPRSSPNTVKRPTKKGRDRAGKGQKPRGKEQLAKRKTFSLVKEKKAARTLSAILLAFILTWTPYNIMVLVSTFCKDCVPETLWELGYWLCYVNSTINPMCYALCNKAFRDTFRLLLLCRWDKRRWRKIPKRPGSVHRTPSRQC
The test can be described thus: Binding affinity to human muscarinic M1 receptor expressed in insect Sf9 cells. Summed up:
(§1)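 Membranes from Sf9 insect cells stably expressing the human receptor were incubated with 0.29 nM [3H]-NMS in 50 mM Tris-HCl, 10 mM MgCl2, 1 mM EDTA, pH 7.4, for 1 h at 25 °C. Nonspecific binding was defined with 1 µM atropine. IC50 was taken from competition curves and converted to apparent Ki by Cheng-Prusoff.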

The target of test [3] is T2, Muscarinic acetylcholine receptor M2 (Homo sapiens, UniProt P08172).
T2 sequence (P08172 whole entry): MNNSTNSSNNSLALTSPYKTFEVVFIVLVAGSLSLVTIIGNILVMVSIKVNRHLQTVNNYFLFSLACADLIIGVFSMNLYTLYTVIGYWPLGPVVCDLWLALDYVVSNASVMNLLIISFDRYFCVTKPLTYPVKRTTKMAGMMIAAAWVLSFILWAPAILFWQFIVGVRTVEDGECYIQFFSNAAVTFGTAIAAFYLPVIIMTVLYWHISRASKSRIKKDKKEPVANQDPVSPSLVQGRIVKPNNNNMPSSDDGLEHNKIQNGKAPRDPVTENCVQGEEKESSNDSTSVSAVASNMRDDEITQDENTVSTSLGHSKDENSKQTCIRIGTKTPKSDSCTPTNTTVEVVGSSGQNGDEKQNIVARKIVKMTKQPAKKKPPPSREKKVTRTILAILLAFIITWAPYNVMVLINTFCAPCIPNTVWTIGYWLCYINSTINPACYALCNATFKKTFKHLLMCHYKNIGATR
The test can be described thus: Binding affinity to human muscarinic M2 receptor expressed in insect Sf9 cells. In a few lines: as §1

Test [4] concerns the target T3, Muscarinic acetylcholine receptor M4 (Homo sapiens, UniProt P08173).
T3 sequence (P08173 whole entry): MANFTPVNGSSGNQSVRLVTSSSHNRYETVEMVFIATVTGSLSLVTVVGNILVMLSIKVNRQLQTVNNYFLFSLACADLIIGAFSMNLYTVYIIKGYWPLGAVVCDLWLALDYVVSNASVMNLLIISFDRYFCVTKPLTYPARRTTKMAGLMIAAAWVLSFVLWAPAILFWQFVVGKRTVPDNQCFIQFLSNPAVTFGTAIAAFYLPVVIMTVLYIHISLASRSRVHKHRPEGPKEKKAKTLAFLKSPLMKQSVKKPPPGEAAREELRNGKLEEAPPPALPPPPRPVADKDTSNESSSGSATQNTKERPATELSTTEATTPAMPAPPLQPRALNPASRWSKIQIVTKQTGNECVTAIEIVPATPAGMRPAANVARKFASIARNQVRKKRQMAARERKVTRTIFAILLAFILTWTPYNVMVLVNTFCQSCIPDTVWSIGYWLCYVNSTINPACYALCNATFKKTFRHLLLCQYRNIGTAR
The test can be described thus: Binding affinity to human muscarinic M4 receptor expressed in insect Sf9 cells. Summed up:
as §1

Test [5] deals with T4, Muscarinic acetylcholine receptor M5 (Homo sapiens, UniProt P08912).
T4 sequence (P08912 whole entry): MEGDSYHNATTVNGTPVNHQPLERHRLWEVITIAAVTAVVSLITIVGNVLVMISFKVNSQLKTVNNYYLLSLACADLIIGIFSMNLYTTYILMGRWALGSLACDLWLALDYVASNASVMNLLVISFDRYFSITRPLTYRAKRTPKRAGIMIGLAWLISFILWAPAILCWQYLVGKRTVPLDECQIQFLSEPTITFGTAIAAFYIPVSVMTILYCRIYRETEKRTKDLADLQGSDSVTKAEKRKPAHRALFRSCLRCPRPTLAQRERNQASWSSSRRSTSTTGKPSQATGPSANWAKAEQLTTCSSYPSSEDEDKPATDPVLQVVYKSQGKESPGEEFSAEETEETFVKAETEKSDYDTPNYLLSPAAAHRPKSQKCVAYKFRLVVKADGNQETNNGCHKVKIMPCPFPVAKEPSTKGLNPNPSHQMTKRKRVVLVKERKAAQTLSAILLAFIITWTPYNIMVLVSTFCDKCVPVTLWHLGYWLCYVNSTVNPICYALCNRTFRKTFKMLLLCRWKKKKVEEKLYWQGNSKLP
The test can be described thus: Binding affinity to human muscarinic M5 receptor expressed in insect Sf9 cells. In a few lines: as §1

The structures appear in SMILES notation.

With `CCCCCCCCCCCC(OC(=O)C(CCCCN(O)C(C)=O)NC(=O)c1coc(-c2ccccc2O)n1)C(C)C(=O)NC1CCCCN(O)C1=O` (stereo not given) [NOCARDIMICIN B], the IC50 in test [1] amounted to 630 nM; in test [2] it was 2030 nM; in test [3], 1780 nM; in test [4], 1040 nM; in test [5] it was 1640 nM. The inhibition constant (Ki) came to 130 nM in test [1]; 490 nM in test [2]; 630 nM in test [3]; 140 nM in test [4]; 1180 nM in test [5].
In test [1], `CCCCCCCCCCCCCC(OC(=O)C(CCCCN(O)C(C)=O)NC(=O)c1coc(-c2ccccc2O)n1)C(C)C(=O)NC1CCCCNC1=O` (stereo not given) [NOCCARDIMICIN E] came in with a concentration for half-maximal inhibition (IC50) of 4560 nM and a Ki of 970 nM.
In the same order, the values of `CCCCCCCCCC(OC(=O)C(CCCCN(O)C(C)=O)NC(=O)c1coc(-c2ccccc2O)n1)C(C)C(=O)NC1CCCCN(O)C1=O` (stereo not given) [NOCARDIMICIN A] are 5890 nM and 1250 nM.
In test [1], `CCCCCCCCCCCCCC(OC(=O)C(CCCCN(O)C(C)=O)NC(=O)c1coc(-c2ccccc2O)n1)C(C)C(=O)NC1CCCCN(O)C1=O` (stereo not given) [NOCARDIMICIN D] returned a half-maximal inhibitory concentration (IC50) of 1100 nM and an inhibition constant Ki of 230 nM.
Regarding `CCCCCCCCCCCC(OC(=O)C(CCCCN(O)C(C)=O)NC(=O)c1coc(-c2ccccc2O)n1)C(C)C(=O)NC1CCCCNC1=O` (stereo not given) [NOCARDIMICIN C], in test [1], the IC50 stood at 4700 nM and the affinity corresponds to a Ki of 1000 nM.
In test [1], `CCCCCCCCCCCCCCCC(OC(=O)C(CCCCN(O)C(C)=O)NC(=O)c1coc(-c2ccccc2O)n1)C(C)C(=O)NC1CCCCN(O)C1=O` (stereo not given) [NOCARDIMICIN F] yielded an IC50 of 6290 nM and an inhibitory constant (Ki) of 1330 nM.
